Hits are enriched below; roughly 4.9% of the tested compounds scored in any of these assays.
STAT1 act = activators of IFN-gamma induced STAT1 signaling; NIH 3T3 STAT1-luciferase reporter, luminescence; 100% = IFN-gamma alone, no compound; activation (% of control), % at 5.5 µM; hit rate 2.6% among 200,000; AID 932;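 active means activation above the screen-wide mean activation plus 3 SD, cut at about 130% in these data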;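 further: raw ratio to IFN-gamma control signal so 100% means no change and 0% no light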
STAT3 activator = activators of IL-6 induced STAT3 signaling. U3A cells, IL-6 STAT3-luciferase reporter, luminescence; 100% = signal with IL-6 EC80 alone. hit rate 0.91% among 190,000. AID 871. activation (% of control), % at 5.6 µM;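 active means activation above the screen-wide mean of compound activation plus 3 SD, cut at about 130% in these data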;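 further: 0% = background luminescence of wells with medium and substrate only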
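Test system: STAT3-luciferase reporter U3A cells; Detection: reporter luminescence signal; Times: 1 h compound pre-exposure, 6 h IL-6 stimulation, 37 °C; Benchmarks: IL-6-only high control; Also added: IL-6 stimulus at 33 ng/mL final.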
STAT3 inh = inhibitors of IL-6 induced STAT3 signaling; inhibition, % at 5.5 µM; hit rate 0.89% among 190,000; AID 862; U3A cells, IL-6 STAT3-luciferase reporter, luminescence; host cell line lacks STAT1;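 active means inhibition above the mean inhibition across all screened compounds plus 3 SD, cut at about 44% in these data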;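 further: 0% = DMSO only wells and 100% = 100 µM nifuroxazide control wells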
APP 5'UTR act = activates APP 5'UTR luciferase reporter; SH-SY5Y APP 5'UTR luciferase reporter, luminescence; zero percent = DMSO vehicle wells; activation, % at 2 µM; hit rate 1% among 190,000; AID 1276;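 active means activation above a set limit, based on mean plus 3 SD of controls, cut at about 140% in these data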
NF-kB expr up = raises NF-kB expression in human neuronal cells; NF-kB reporter expression; stronger effect = higher value; fold change at 12.5 µM; hit rate 1.6% among 190,000; in the data active means fold change above about 3.3
STAT1 inh = inhibitors of IFN-gamma induced STAT1 signaling; NIH 3T3 STAT1-luciferase reporter, luminescence; inhibition, % at 5.5 µM; hit rate 0.35% among 200,000;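 active means inhibition above a set limit, the mean inhibition across all tested compounds plus 3 SD, cut at about 34% in these data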;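 further: 0% = IFN-gamma with DMSO and 100% = IFN-gamma with 300 µM nifuroxazide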
STAT1 act conf = confirmation of STAT1 signaling activators; activation (% of control), % at 5.7 µM; shares compounds with STAT1 act; AID 1262; hit rate 97% among 1,200; NIH 3T3 STAT1-luciferase reporter, IFN-gamma potentiation, luminescence; 100% = IFN-gamma EC80 alone, no compound;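 active means activation above a set limit carried over from the earlier primary STAT1 screen, cut at about 140% in these data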;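 further: simple ratio to median IFN-gamma plus DMSO wells so 0% means no light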
NFkB act = activates NF-kappaB, counter-screen to STAT1 activators; shares compounds with STAT1 act; HEK293T NF-kB luciferase reporter, TNF-alpha stimulated, luminescence; 100% = TNF-alpha with vehicle only; activation (% of control), % at 5.7 µM; hit rate 43% among 1,200; AID 1306;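 active means activation above the mean of solvent-only control wells plus 3 SD, set per campaign, cut at about 130% in these data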;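 further: TNF-alpha given at a submaximal dose yielding about 80% of full reporter signal; values are well signal over median control so 100% means no change and 0% no light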
STAT3 act 2 = human STAT3 activation in STAT1 activator counter-screen. shares compounds with STAT1 act. hit rate 46% among 1,200. activation (% of control), % at 5.7 µM. U3A cells STAT3-luciferase reporter, IL-6, luminescence; cells lack STAT1; 100 = IL-6 alone, no compound effect;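 active means activation above the solvent-only control well mean plus 3 SD, set per plate batch, cut at about 110% in these data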;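 further: 0% = no luminescence and 100% = median IL-6 plus DMSO wells; higher means more STAT3 reporter activation so hits are non-selective activators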
An asterisk follows results filed as active; · = no result shown.

SMILES | STAT1 act | STAT3 activator | STAT3 inh | APP 5'UTR act | NF-kB expr up | STAT1 inh | STAT1 act conf | NFkB act | STAT3 act 2
CCCCCNc1nc(-c2ccccc2)cs1 | 153* | 83 | 20 | 2 | 6.4* | -51 | 177* | 125 | 100
Cc1ccc(OC(=O)c2ccc(Br)o2)cc1 | 95 | 97 | 5 | -3 | 1.3 | 6 | · | · | ·
N/C(=N\OC(=O)c1ccc(F)cc1)c1ccccc1 | 157* | 119 | -10 | 94 | 3.5* | -63 | 196* | 128 | 116*
CC1(c2ccc3ccccc3c2)NC(=O)N(CC(=O)Nc2cccc(S(=O)(=O)N3CCOCC3)c2)C1=O (centres undefined) | 96 | 102 | -1 | -12 | 0.78 | 4 | · | · | ·
CCC(=O)Nc1ccc2oc(-c3ccccc3Br)nc2c1 | 160* | 88 | 16 | 118 | 5.7* | -65 | 190* | 138* | 99
CNC(=O)c1c(Cl)cnn1-c1ccc(C)cc1 | 161* | 102 | 2 | 109 | 2.3 | -70 | 164* | 138* | 114*
O=C(Nc1nc2ccccc2s1)C1CCCO1 (centres undefined) | 151* | 94 | 12 | 49 | 2.6 | -56 | 166* | 122 | 108
COc1cc(NC(=O)c2ccccc2Cl)ccc1NC(=O)c1cccs1 | 153* | 89 | 18 | 85 | 1.3 | -53 | 181* | 134* | 98
Cn1c(=O)n(C)c2cc(/C=N/NC(N)=S)ccc21 | 95 | 110 | -8 | 25 | 1.2 | 4 | · | · | ·
CC(C)(C)c1ccccc1OCCCCCNCCO | 106 | 99 | 6 | 20 | 1.2 | -8 | · | · | ·
NC(=S)Nc1ccc2cn[nH]c2c1 | 103 | 110 | 2 | 32 | 1.1 | -4 | · | · | ·
O=[N+]([O-])c1ccccc1N/N=C/c1ccc2c(c1)OCO2 | 152* | 108 | -5 | 139* | 3 | -60 | 226* | 121 | 117*
c1ccc(-c2cc(-c3nc(-c4ccccn4)no3)c3ccccc3n2)cc1 | 103 | 81 | 26 | -2 | · | -4 | · | · | ·
CC(=O)c1sc(Nc2cccc(C)c2)nc1C | 123 | 90 | 17 | 9 | 1.2 | -28 | · | · | ·
NC(=O)NC(=O)COC(=O)c1ccc(OC(F)F)cc1 | 102 | 94 | 12 | 1 | · | -5 | · | · | ·
N/C(=N\OC(=O)c1ccccc1Cl)c1ccncc1 | 162* | 92 | 15 | 94 | · | -67 | 155* | 116 | 99
Clc1ccccc1Nc1nc(-c2cccnc2)cs1 | 168* | 102 | 0 | 195* | 7.8* | -77 | 226* | 134* | 111*
NC(N)=Nc1nc(C2COc3ccccc3O2)cs1 (centres undefined) | 164* | 92 | 12 | 166* | 5* | -72 | 202* | 132 | 105
O=c1cc(O)c2sc3nc(-c4cccnc4)cc(C(F)(F)F)c3c2[nH]1 | 95 | 112 | -13 | -14 | 0.66 | 6 | · | · | ·
Cc1c(-c2nc(N)nc(Nc3ccc(F)cc3)n2)oc2ccccc12 | 156* | 102 | 0 | 152* | 3.3* | -65 | 183* | 142* | 106
O=C(O)c1cc(S(=O)(=O)N2CCOCC2)c(Sc2ccccn2)cc1Sc1ccccn1 | 97 | 102 | 4 | 2 | 1 | 4 | · | · | ·
Cc1ccnc(N(C(=O)c2cccs2)C(=O)c2cccs2)c1 | 128 | 99 | 5 | 68 | 2.3 | -30 | · | · | ·
CC(=O)Nc1ccc2ccccc2c1 | 99 | 106 | 1 | -5 | 1.7 | 1 | · | · | ·

Screening data (PubChem)
